# Experimental data reported in PMC10791069 (SLAS discovery : advancing life sciences R & D, 2019).
# Where two headings read alike, the source gives them in different places.
# Assays:
# NIH 3T3 cells = assay: CellTiter-Glo cytotoxicity qHTS, NIH 3T3; assay type: cell-based, murine; settings: for cell killing of NIH 3T3 compared with cancer cell line KB-3–1 (in words): pan-active outliers, 12 dose-point confirmation; for cell killing of NIH 3T3 cells (in words): 48 hr; for EC50: read-out: EC50 NIH 3T3
# In short: (§1)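 HEK 293 (250 cells/well) or NIH 3T3 (400 cells/well) are seeded in 5 μL. Dosing: annotated library 8-pt (0.6 nM–46 μM) or 11-pt (0.8 nM–46 μM); diversity library 4-pt, mostly 115, 58, 12 and 2.3 μM; cherry-picks confirmed over 12 points, 0.3 nM–46 μM final. Incubate 48 hr at 37 °C, then read CellTiter-Glo luminescence after 10 min. Normalize to DMSO and 9.2 μM bortezomib; EC50 from a four-parameter logistic fit.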
# HEK 293 cells = assay: CellTiter-Glo cytotoxicity qHTS, HEK 293; assay type: cell-based, human; settings: for cell killing of HEK 293 compared with cancer cell line KB-3–1 (in words): pan-active outliers, 12 dose-point confirmation; for cell killing of HEK 293 cells (in words): 48 hr; for EC50: read-out: EC50 HEK 293
# In short: as §1
# CRL-7250 cells = assay: CellTiter-Glo cytotoxicity qHTS, CRL-7250; assay type: cell-based, human; settings: for cell killing of CRL-7250 cells (in words): CellTiter-Glo, 48 hr
# In short: (§2)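 CRL-7250 (primary) or HaCat cells are seeded at 500 cells/well in 5 μL medium. Test compound is pin-transferred as an 8-pt series (0.6 nM–46 μM, 1:5) or an 11-pt series (0.8 nM–46 μM, 1:3). Incubate 48 hr at 37 °C and 85% humidity. Add CellTiter-Glo and read luminescence after 10 min at room temperature. Normalize to DMSO (0%) and 9.2 μM bortezomib (−100%); EC50 comes from a four-parameter logistic fit.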
# HaCat cells = assay: CellTiter-Glo cytotoxicity qHTS, HaCat; assay type: cell-based, human
# In short: as §2
# KB 3–1 cells = assay: CellTiter-Glo cytotoxicity qHTS, KB 3-1; assay type: cell-based, human; settings: for cell killing of KB 3–1 cells (in words): 48 hr; for EC50: read-out: EC50 KB 3–1
# In short: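 HeLa-derived KB 3–1 cells are seeded at 500 cells/well in 5 μL. Annotated library is tested 8-pt (0.6 nM–46 μM, 1:5) or 11-pt (0.8 nM–46 μM, 1:3); cherry-picks are retested 12-pt, 0.3 nM–46 μM final. Incubate 48 hr at 37 °C, then read CellTiter-Glo luminescence after 10 min at room temperature. Normalize to DMSO and 9.2 μM bortezomib; EC50 from a four-parameter logistic fit.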
# [1] = biological target: T1, CTG engineered firefly luciferase (Photuris pensylvanica, UniProt Q27757); assay: CellTiter-Glo luciferase counter-assay; assay type: biochemical; settings: read-out: EC50 CTG Luciferase; cell-free media with CTG and ATP added as substrate
# T1 sequence (Q27757 1-545): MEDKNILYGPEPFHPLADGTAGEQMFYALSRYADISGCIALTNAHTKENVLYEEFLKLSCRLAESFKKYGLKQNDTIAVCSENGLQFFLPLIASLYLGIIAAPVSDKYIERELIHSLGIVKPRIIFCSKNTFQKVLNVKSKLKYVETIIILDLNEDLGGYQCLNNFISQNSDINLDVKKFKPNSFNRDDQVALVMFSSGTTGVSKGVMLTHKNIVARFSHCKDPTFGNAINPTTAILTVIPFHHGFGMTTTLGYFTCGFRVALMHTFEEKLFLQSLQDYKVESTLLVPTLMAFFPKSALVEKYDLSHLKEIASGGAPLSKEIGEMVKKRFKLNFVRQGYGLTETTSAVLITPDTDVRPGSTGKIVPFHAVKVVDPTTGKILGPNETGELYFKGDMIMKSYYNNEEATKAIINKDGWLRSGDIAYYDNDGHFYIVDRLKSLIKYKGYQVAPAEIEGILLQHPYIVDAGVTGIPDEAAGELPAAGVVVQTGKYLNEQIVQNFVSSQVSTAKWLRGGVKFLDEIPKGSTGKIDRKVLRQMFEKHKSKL
# HEK293 cells = assay: Bright-field microscopy of treated cells; assay type: cell-based, human; settings: 48 hr, at concentrations suggested to be cytotoxic by CTG dose-response data
# [2] = biological target: Photinus pyralis luciferase (Photinus pyralis, UniProt P08659); assay: Firefly luciferase inhibition assay; assay type: biochemical; settings: read-out: EC50 Luciferase; 10 nM Photinus pyralis luciferase, 10 μM ATP, 10 μM D-Luciferin
# Chain of Photinus pyralis luciferase (P08659 whole entry): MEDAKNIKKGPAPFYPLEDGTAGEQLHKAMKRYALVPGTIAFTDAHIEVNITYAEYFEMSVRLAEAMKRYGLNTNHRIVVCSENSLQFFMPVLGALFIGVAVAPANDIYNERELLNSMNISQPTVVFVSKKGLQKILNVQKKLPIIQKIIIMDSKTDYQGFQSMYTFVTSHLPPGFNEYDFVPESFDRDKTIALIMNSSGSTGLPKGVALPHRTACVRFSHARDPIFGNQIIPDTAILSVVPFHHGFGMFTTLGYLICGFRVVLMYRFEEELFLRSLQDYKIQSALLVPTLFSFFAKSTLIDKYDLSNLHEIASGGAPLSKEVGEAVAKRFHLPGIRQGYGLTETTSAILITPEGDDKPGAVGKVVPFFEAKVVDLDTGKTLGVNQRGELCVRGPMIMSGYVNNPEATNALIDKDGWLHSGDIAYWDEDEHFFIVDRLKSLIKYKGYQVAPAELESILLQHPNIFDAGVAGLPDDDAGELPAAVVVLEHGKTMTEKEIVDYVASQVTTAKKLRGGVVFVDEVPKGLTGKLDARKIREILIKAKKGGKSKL
# [3] = CellTiter-Glo, 48 hr incubation
smiles,measurement,setting,value
Cc1nn2c(c1-c1ccccc1Oc1ccccc1)N(Cc1ccccc1O)CCC2 [NCGC00420455],cell killing of NIH 3T3 compared with cancer cell line KB-3–1 (in words),NIH 3T3 cells,greater cell killing
same,cell killing of HEK 293 compared with cancer cell line KB-3–1 (in words),HEK 293 cells,greater cell killing
COc1ncc2cc(C(=O)Nc3cc(C(=O)NCc4cccc(Cl)c4)ccc3Cl)c(=O)[nH]c2n1 [TC-S7004],cell killing of NIH 3T3 cells (in words),NIH 3T3 cells; CellTiter-Glo,no effect
same,cell killing of CRL-7250 cells (in words),CRL-7250 cells,no effect
same,cell killing of HEK 293 cells (in words),HEK 293 cells; CellTiter-Glo,no effect
same,cell killing of HaCat cells (in words),"HaCat cells; CellTiter-Glo, 48 hr",no effect
same,cell killing of KB 3–1 cells (in words),KB 3–1 cells; CellTiter-Glo,complete killing
same,EC50,KB 3–1 cells; [3],3.2 µM
c1cc(-c2cnn3cc(-c4ccc(N5CCNCC5)cc4)cnc23)c2cccnc2c1 [LDN-212854],cell killing of NIH 3T3 cells (in words),NIH 3T3 cells; CellTiter-Glo,no effect
same,cell killing of CRL-7250 cells (in words),CRL-7250 cells,no effect
same,cell killing of HEK 293 cells (in words),HEK 293 cells; CellTiter-Glo,partial killing
same,EC50,HEK 293 cells; [3],16.4 µM
same,cell killing of KB 3–1 cells (in words),KB 3–1 cells; CellTiter-Glo,complete killing
same,EC50,KB 3–1 cells; [3],4.1 µM
O=C1c2cnc(-c3cc4ccccc4o3)nc2OCCN1c1ccccc1 [NCGC00413607],EC50,[1],7.3 µM
same,cell growth by bright-field microscopy,HEK293 cells,unaffected cell growth
same,EC50,[2],0.08 µM
Cc1nn2c(c1-c1ccccc1-c1ccccc1)N(Cc1ccc(O)cc1)CCC2 [NCGC00420512],cell killing of NIH 3T3 compared with cancer cell line KB-3–1 (in words),NIH 3T3 cells,greater cell killing
same,cell killing of HEK 293 compared with cancer cell line KB-3–1 (in words),HEK 293 cells,greater cell killing
O=C(Nc1ccccc1)OC[C@H]1C[C@@H]2CCN1C[C@@H]2c1cc(C2CCCC2)nc(-c2ccncc2)n1 [NCGC00421344],"potency in HEK 293 cell relative to the other two cell lines (NIH 3T3, KB 3–1)",HEK 293 cells; CellTiter-Glo EC50 comparison,> 10 fold
Cc1nn2c(c1-c1ccccc1-c1ccccc1)N(CC1CC1)CCC2 [NCGC00420435],cell killing of NIH 3T3 compared with cancer cell line KB-3–1 (in words),NIH 3T3 cells,greater cell killing
same,cell killing of HEK 293 compared with cancer cell line KB-3–1 (in words),HEK 293 cells,greater cell killing
O=C(c1ccc(Cl)cc1)N1CCOCC2(CN(Cc3cc(F)cc(F)c3)C2)C1 [NCGC00419015],EC50,NIH 3T3 cells; [3],0.72 µM
same,EC50,HEK 293 cells; [3],0.51 µM
same,EC50,KB 3–1 cells; [3],0.64 µM
COc1cccc(-c2ncc3c(n2)OCCN(c2ccccc2)C3=O)c1 [NCGC00413522],EC50,[1],26.6 µM
same,cell growth by bright-field microscopy,HEK293 cells,unaffected cell growth
same,EC50,[2],0.89 µM
CC(C)C[C@H](NC(=O)[C@@H](NC(=O)c1cccc(-c2ccccc2)n1)[C@@H](C)O)B(O)O [delanzomib],EC50,"NIH 3T3 cells; Mus musculus, NIH3T3, 48 h",0.082 µM
same,EC50,"CRL-7250 cells; Homo sapiens, 48 h, read-out: EC50 CRL-7250",0.205 µM
same,EC50,"HEK 293 cells; Homo sapiens, HEK293, 48 h",0.148 µM
same,EC50,"HaCat cells; Homo sapiens, HaCaT, 48 h, read-out: EC50 HaCat",0.326 µM
same,EC50,"KB 3–1 cells; Homo sapiens, KB 3-1, 48 h",0.186 µM
